According to ChEMBL document CHEMBL4837248, “Discovery and SAR Evolution of Pyrazole Azabicyclo[3.2.1]octane Sulfonamides as a Novel Class of Non-Covalent N-Acylethanolamine-Hydrolyzing Acid Amidase (NAAA) Inhibitors for Oral Administration” (J Med Chem, 2021):
Active and inactive are the calls of the source. No cut-off for these calls is given here.

Target: T1, N-acylethanolamine-hydrolyzing acid amidase (Homo sapiens) (UniProt Q02083)
T1 sequence (whole entry): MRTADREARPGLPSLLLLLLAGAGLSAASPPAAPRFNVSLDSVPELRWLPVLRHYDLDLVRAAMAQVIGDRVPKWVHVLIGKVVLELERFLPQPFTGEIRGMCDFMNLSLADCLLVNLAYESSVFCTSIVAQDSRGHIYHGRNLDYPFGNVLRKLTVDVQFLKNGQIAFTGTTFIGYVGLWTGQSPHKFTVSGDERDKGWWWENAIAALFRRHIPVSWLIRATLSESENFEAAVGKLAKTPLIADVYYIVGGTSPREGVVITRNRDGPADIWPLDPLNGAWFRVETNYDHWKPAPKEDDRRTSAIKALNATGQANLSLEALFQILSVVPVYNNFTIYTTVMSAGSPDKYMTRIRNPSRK
Assay: Inhibition of ARN14686 probe binding to human NAAA expressed in HEK293 cells preincubated for 2 hrs followed by ARN14686 probe addition and measured after 15 mins by fluorescence assay
Format: cell-based
Details: time 135.0 min
Outline: (§1)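 Lysosomal enrichment (0.5 mg/mL) from HEK293 cells overexpressing human NAAA was preincubated 2 h at 37 °C with compound at a final 20 μM (2% DMSO); DMSO-only controls were included. ARN14686 probe (20 μM) was then added at 37 °C for 15 min or 4 h. An Alexa Fluor 545 azide was attached by CuSO4/TCEP/TBTA click chemistry (2 h, 25 °C). Read-out was SDS-PAGE in-gel fluorescence at 532 nm, with Coomassie loading control.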

With `CCOCc1cnc(O[C@H]2C[C@H]3CC[C@@H](C2)N3S(=O)(=O)c2c(C)n[nH]c2C)cn1` as the compound, how does the inhibition read?
Its inhibition is “Active”.

Target: T1, N-acylethanolamine-hydrolyzing acid amidase (Homo sapiens)
Assay: Inhibition of recombinant human NAAA expressed in HEK293 cells using PAMCA as fluorogenic substrate at 50 uM preincubated for 30 mins followed by substrate addition and measured after 50 mins by fluorescence assay relative to control
Format: cell-based
Details: not given
Outline: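 Lysosomal-type enzyme-enriched lysate from HEK-293 cells stably expressing human NAAA (4 μg protein), preincubated 30 min with compound or 5% DMSO in 100 mM citrate/phosphate pH 4.5 with 3.0 mM DTT, 0.1% NP40, 0.05% BSA, 150 mM NaCl. Reaction started with PAMCA substrate (2 μM), run 50 min at 37 °C. Fluorescence read at ex 355/em 460 nm against enzyme-free background.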

With `Cc1n[nH]c(C)c1C(=O)N1CCC(Oc2cnccn2)CC1` as the compound, how does the inhibition read?
Its inhibition is less than 10%.

How did the inhibition turn out when `Cc1n[nH]c(C)c1S(=O)(=O)N1CC(Oc2cnccn2)C1` was run?
Its inhibition is less than 10%.

How did the inhibition turn out when `Cc1n[nH]c(C)c1S(=O)(=O)N1CCC(c2cnccn2)CC1` was run?
Its inhibition is less than 10%.

For `Cc1noc(C)c1S(=O)(=O)N1CCC(Oc2cnccn2)CC1`, which inhibition is on record?
The inhibition was less than 10%.

Which inhibition does the source give for `Cc1n[nH]c(C)c1S(=O)(=O)N1CCC(Nc2cnccn2)CC1` here?
Its inhibition is less than 10%.

How did the inhibition turn out when `O=S(=O)(c1cn[nH]c1)N1CCC(Oc2cnccn2)CC1` was run?
Its inhibition is less than 10%.

Which inhibition does the source give for `Cc1cnn(C)c1S(=O)(=O)N1CCC(Oc2cnccn2)CC1` here?
The inhibition was less than 10%.

How did the inhibition turn out when `Cc1n[nH]c(C)c1S(=O)(=O)N1CCC(Cc2cnccn2)CC1` was run?
Its inhibition is less than 10%.

With `Cc1nn(C)c(C)c1S(=O)(=O)N1CCC(Oc2cnccn2)CC1` as the compound, how does the inhibition read?
The inhibition was less than 10%.

With `Cc1n[nH]c(C)c1S(=O)(=O)N1[C@@H]2CC[C@H]1C[C@H](Oc1cnccn1)C2` as the compound, how does the inhibition read?
Its inhibition is less than 10%.

Which inhibition does the source give for `COc1n[nH]c(C)c1S(=O)(=O)N1CCC(Oc2cnccn2)CC1` here?
The inhibition was less than 10%.

With `Cc1n[nH]c(C)c1S(=O)(=O)N1C[C@H]2CCC[C@@H](C1)[C@H]2Oc1cnccn1` as the compound, how does the inhibition read?
Its inhibition is less than 10%.

For `Cc1n[nH]c(C)c1S(=O)(=O)N[C@H]1CC[C@H](Oc2cnccn2)CC1`, which inhibition is on record?
Its inhibition is less than 10%.

For `Cc1n[nH]cc1S(=O)(=O)N1CCC(Oc2cnccn2)CC1`, which inhibition is on record?
Its inhibition is less than 10%.

Target: T1, N-acylethanolamine-hydrolyzing acid amidase (Homo sapiens)
Assay: Inhibition of ARN14686 probe binding to human NAAA expressed in HEK293 cells preincubated for 2 hrs followed by ARN14686 probe addition and measured after 4 hrs by fluorescence assay
Format: cell-based
Details: time 6.0 hrs
Outline: as §1

Which inhibition does the source give for `CCOCc1cnc(O[C@H]2C[C@H]3CC[C@@H](C2)N3S(=O)(=O)c2c(C)n[nH]c2C)cn1` here?
The inhibition was “inactive”.
